Key:
Canis familiaris [1] = assay: Cardiotoxicity in spontaneously respiring dog assessed as degree of increase in heart rate at 20 to 40 mg/kg, iv relative to control; type: toxicity, organism-based, Canis lupus familiaris; set-up: dose 20-40 mg/kg, route intravenous; conditions: in vivo
In short: (§1)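 Anesthetized, spontaneously respiring dogs. Heart rate was taken from a lead II EKG, and blood pressure from the right femoral artery by transducer. The increase in heart rate (beats/min) was scored on a graded scale with more than 4 dogs per dose, and its duration was recorded. Drugs were dissolved fresh in distilled water, diluted in physiological saline and kept on ice.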

Canis familiaris [2] = assay: Cardiotoxicity in spontaneously respiring dog assessed as degree of increase in heart rate at 160 mg/kg, id relative to control; type: toxicity, organism-based, Canis lupus familiaris; set-up: dose 160 mg/kg, route intraduodenal; conditions: in vivo, other; in short: as §1
Canis familiaris [3] = assay: Cardiotoxicity in spontaneously respiring dog assessed as degree of increase in heart rate at 250 to 1000 mg/kg, it relative to control; type: toxicity, organism-based, Canis lupus familiaris; set-up: dose 250-1000 mg/kg, route endotracheal; conditions: in vivo, inhaled_or_intranasal; in short: as §1
Canis familiaris [4] = assay: Cardiotoxicity in spontaneously respiring dog assessed as time of increase in heart rate at 20 to 40 mg/kg, iv relative to control; type: toxicity, organism-based, Canis lupus familiaris; set-up: dose 20-40 mg/kg, route intravenous; conditions: in vivo; in short: as §1
Canis familiaris [5] = assay: Cardiotoxicity in spontaneously respiring dog assessed as time of increase in heart rate at 160 mg/kg, id relative to control; type: toxicity, organism-based, Canis lupus familiaris; set-up: dose 160 mg/kg, route intraduodenal; conditions: in vivo, other; in short: as §1
Canis familiaris [6] = assay: Cardiotoxicity in spontaneously respiring dog assessed as time of increase in heart rate at 250 to 1000 mg/kg, it relative to control; type: toxicity, organism-based, Canis lupus familiaris; set-up: dose 250-1000 mg/kg, route endotracheal; conditions: in vivo, inhaled_or_intranasal; in short: as §1
Canis familiaris [7] = assay: Bronchodilator activity in dog assessed as time of inhibition of carbachol or histamine-induced bronchoconstriction at 20 to 40 mg/kg, iv relative to control; type: functional, Canis lupus familiaris; conditions: dose mg/kg 20-40
In short: (§2)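 Dog airway model: anesthetized, cannulated via a nonbreathing valve, with airway pressure changes recorded after iv carbachol (2–4 μg/kg) or histamine diphosphate (20–50 μg/kg) challenge, each agonist in different animals. Compounds were given iv, intraduodenally or intratracheally from fresh aqueous stocks diluted in saline. Duration (h) of inhibition of induced bronchoconstriction was followed, and the two agonist datasets were pooled.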

Canis familiaris [8] = assay: Bronchodilator activity in dog assessed as time of inhibition of carbachol or histamine-induced bronchoconstriction at 160 mg/kg, id relative to control; type: functional, Canis lupus familiaris; conditions: route intraduodenal; in short: as §2
Canis familiaris [9] = assay: Bronchodilator activity in dog assessed as time of inhibition of carbachol or histamine-induced bronchoconstriction at 250 to 1000 mg/kg, it relative to control; type: functional, Canis lupus familiaris; conditions: dose mg/kg 250-1000; route endotracheal; in short: as §2
Canis familiaris [10] = assay: Bronchodilator activity in dog assessed as degree of inhibition of carbachol or histamine-induced bronchoconstriction at 20 to 40 mg/kg, iv relative to control; type: functional, Canis lupus familiaris; conditions: dose mg/kg 20-40
In short: (§3)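 Anesthetized dogs, trachea cannulated with a nonbreathing valve. Bronchoconstriction induced by iv carbachol (2–4 μg/kg) or histamine diphosphate (20–50 μg/kg) in separate animals, and airway pressure recorded by transducer. Drug stocks were made fresh in distilled water, diluted in saline and kept on ice. Read-out was percent inhibition of control constriction, averaged over at least three dogs per dose at the higher dose. Carbachol and histamine data were combined.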

Canis familiaris [11] = assay: Bronchodilator activity in dog assessed as degree of inhibition of carbachol or histamine-induced bronchoconstriction at 160 mg/kg, id relative to control; type: functional; conditions: Canis lupus familiaris, route intraduodenal; in short: as §3
Canis familiaris [12] = assay: Bronchodilator activity in dog assessed as degree of inhibition of carbachol or histamine-induced bronchoconstriction at 250 to 1000 mg/kg, it relative to control; type: functional, Canis lupus familiaris; conditions: dose mg/kg 250-1000; route endotracheal; in short: as §3
Canis familiaris [13] = assay: Bronchodilator activity in dog assessed as time of inhibition of carbachol or histamine-induced bronchoconstriction at 530 to 1060 mg/kg, it relative to control; type: functional, Canis lupus familiaris; conditions: dose mg/kg 530-1060; route endotracheal
In short: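 Anesthetized dogs with an airway cannula and a nonbreathing valve. Bronchoconstriction was induced by iv carbachol (2–4 μg/kg) or histamine diphosphate (20–50 μg/kg) and read as change in airway pressure by transducer. Each compound was tested against both agonists in different dogs, and the results were combined and averaged. Effect is % inhibition of control constriction, with at least three dogs per dose. Drugs were dissolved fresh in distilled water, diluted in saline and kept on ice.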

Canis familiaris [14] = assay: Bronchodilator activity in dog assessed as degree of inhibition of carbachol or histamine-induced bronchoconstriction at 530 to 1060 mg/kg, it relative to control; type: functional, Canis lupus familiaris; conditions: dose mg/kg 530-1060; route endotracheal; in short: as §3

Q: For `COc1ccc(C(=O)Oc2ccc([C@@H](O)CNC(C)(C)C)cc2OC(C)=O)cc1.CS(=O)(=O)O`, which Activity (Canis familiaris [1]) is on record?
A: 20%

Q: And the Activity (Canis familiaris [2])?
A: 20%

Q: What about the Activity (Canis familiaris [3]) of the same compound?
A: 5%

Q: And the Time (Canis familiaris [4])?
A: 2 h

Q: And the Time (Canis familiaris [5])?
A: < 3 h

Q: What about the Time (Canis familiaris [6]) of the same compound?
A: < 1 h

Q: What about the Time (Canis familiaris [7]) of the same compound?
A: >4 h

Q: What about the Time (Canis familiaris [8]) of the same compound?
A: >5 h

Q: What about the Time (Canis familiaris [9]) of the same compound?
A: >6 h

Q: And the “inhibition (INH)” value (Canis familiaris [10])?
A: >70%

Q: What about the inhibition in vivo at 160 mg/kg (Canis familiaris [11]) of the same compound?
A: > 70%

Q: And the “inhibition (INH)” value (Canis familiaris [12])?
A: >70%

Q: Which Time (Canis familiaris [13]) does the source give for `Cc1ccc(CC(=O)Oc2ccc([C@@H](O)CNC(C)(C)C)cc2OC(=O)Cc2ccc(C)cc2)cc1.Cl` here?
A: 2 h

Q: What about the “inhibition (INH)” value (Canis familiaris [14]) of the same compound?
A: 40%
